From ChEMBL document CHEMBL1629536, “Incorporation of piperazino functionality into 1,3-disubstituted urea as the tertiary pharmacophore affording potent inhibitors of soluble epoxide hydrolase with improved pharmacokinetic properties” (J Med Chem, 2010)
≈ marks a conversion by molar mass, not a printed value.

Columns and labels:
[1] = target: T1, Bifunctional epoxide hydrolase 2 (Homo sapiens, UniProt P34913); assay: Inhibition of human recombinant soluble epoxide hydrolase expressed in baculovirus expression system by fluorimetric assay
T1 sequence (P34913 whole entry): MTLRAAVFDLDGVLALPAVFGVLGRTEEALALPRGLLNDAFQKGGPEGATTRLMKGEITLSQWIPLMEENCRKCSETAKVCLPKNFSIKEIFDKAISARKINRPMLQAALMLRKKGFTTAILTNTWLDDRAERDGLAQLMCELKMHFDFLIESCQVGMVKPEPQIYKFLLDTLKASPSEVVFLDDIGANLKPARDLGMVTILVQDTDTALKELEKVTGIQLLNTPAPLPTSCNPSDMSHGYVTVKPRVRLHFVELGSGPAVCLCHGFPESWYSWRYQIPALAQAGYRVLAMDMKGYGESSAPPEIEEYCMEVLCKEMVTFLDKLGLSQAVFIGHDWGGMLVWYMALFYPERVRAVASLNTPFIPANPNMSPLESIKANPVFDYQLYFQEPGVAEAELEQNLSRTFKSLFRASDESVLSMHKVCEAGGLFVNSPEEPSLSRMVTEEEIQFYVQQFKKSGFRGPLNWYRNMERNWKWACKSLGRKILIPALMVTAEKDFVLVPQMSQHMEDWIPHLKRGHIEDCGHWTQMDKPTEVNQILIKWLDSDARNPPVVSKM

[2] = Solubility in sodium phosphate buffer at 0.1 M pH 7.4 at 25 degC; type: physicochemical
[3] = Tmax in mouse at 5 mg/kg, po; type: ADME, organism-based; design: dose 5 mg/kg, route oral; settings: in vivo
[4] = (§1) Half life in mouse at 5 mg/kg, po; type: ADME, organism-based; design: dose 5 mg/kg, route oral; settings: in vivo
Method in brief: (§2)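 Mice dosed by oral gavage at 5 mg/kg in oleic oil triglyceride containing 3% EtOH. Tail-vein blood was sampled before dosing and at 30, 60, 90, 120, 240, 450, 600 and 1440 min, then centrifuged at 3000 rpm, 4°C, 10 min. Plasma was analysed by LC/MS/MS. AUC and t1/2 came from noncompartmental fitting of the concentration-time data.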

[5] = Cmax in mouse at 5 mg/kg, po; type: ADME, organism-based; design: dose 5 mg/kg, route oral; settings: in vivo
[6] = AUC in mouse at 5 mg/kg, po; type: ADME, organism-based; design: dose 5 mg/kg, route oral; settings: plasma; method in brief: as §2
Mus musculus = assay: as §1; type: ADME, organism-based; design: dose 5 mg/kg, route oral; settings: in vivo; method in brief: as §2

Question: Which IC50 [1] does the source give for CC(=O)N1CCN(CCCCOc2ccccc2NC(=O)NC23CC4CC(CC(C4)C2)C3)CC1 here?
Answer: 3150 nM

Question: Which IC50 [1] does the source give for CN1CCN(CCCOc2cccc(NC(=O)NC34CC5CC(CC(C5)C3)C4)c2)CC1 here?
Answer: 23.1 nM

Question: What about the solubility [2] of the same compound?
Answer: 2210 µg/mL (≈ 5180 µM)

Question: With O=C(Nc1ccccc1OCCCN1CCNCC1)NC12CC3CC(CC(C3)C1)C2 as the compound, how does the IC50 [1] read?
Answer: 97500 nM

Question: For CN1CCN(CCCOc2ccccc2NC(=O)NC23CC4CC(CC(C4)C2)C3)CC1, which IC50 [1] is on record?
Answer: 2880 nM

Question: What does the source list for CC(=O)N1CCN(CCCOc2ccccc2NC(=O)NC23CC4CC(CC(C4)C2)C3)CC1?
Answer: IC50 [1]: 994 nM; solubility [2]: 1780 µg/mL (≈ 3920 µM)

Question: For O=C(Nc1cccc(OCCCN2CCNCC2)c1)NC12CC3CC(CC(C3)C1)C2, which IC50 [1] is on record?
Answer: 27.2 nM

Question: And the solubility [2]?
Answer: 810 µg/mL (≈ 1960 µM)

Question: Which IC50 [1] does the source give for CC(=O)N1CCN(CCCOc2cccc(NC(=O)NC34CC5CC(CC(C5)C3)C4)c2)CC1 here?
Answer: 3.6 nM

Question: What about the solubility [2] of the same compound?
Answer: 340 µg/mL (≈ 748 µM)

Question: And the Tmax [3]?
Answer: 0.5 h

Question: And the half-life [4]?
Answer: 8 h

Question: And the Cmax [5]?
Answer: 32 nM

Question: What about the AUC [6] of the same compound?
Answer: 0.185 µM·h

Question: For O=C(Nc1ccc(OCCCN2CCNCC2)cc1)NC12CC3CC(CC(C3)C1)C2, which IC50 [1] is on record?
Answer: 156 nM

Question: With CN1CCN(CCCOc2ccc(NC(=O)NC34CC5CC(CC(C5)C3)C4)cc2)CC1 as the compound, how does the IC50 [1] read?
Answer: 17.9 nM

Question: For CC(=O)N1CCN(CCCOc2ccc(NC(=O)NC34CC5CC(CC(C5)C3)C4)cc2)CC1, which IC50 [1] is on record?
Answer: 3.3 nM

Question: What about the solubility [2] of the same compound?
Answer: 320 µg/mL (≈ 704 µM)

Question: What about the Tmax [3] of the same compound?
Answer: 0.5 h

Question: What about the half-life [4] of the same compound?
Answer: 6 h

Question: What about the Cmax [5] of the same compound?
Answer: 112 nM

Question: What about the AUC [6] of the same compound?
Answer: 0.58 µM·h

Question: For O=C(Nc1ccccc1OCCCCN1CCNCC1)NC12CC3CC(CC(C3)C1)C2, which IC50 [1] is on record?
Answer: 72800 nM

Question: With CN1CCN(CCCCOc2ccccc2NC(=O)NC23CC4CC(CC(C4)C2)C3)CC1 as the compound, how does the IC50 [1] read?
Answer: 5290 nM

Question: For O=C(Nc1cccc(OCCCCN2CCNCC2)c1)NC12CC3CC(CC(C3)C1)C2, which IC50 [1] is on record?
Answer: 14.8 nM

Question: With CN1CCN(CCCCOc2cccc(NC(=O)NC34CC5CC(CC(C5)C3)C4)c2)CC1 as the compound, how does the IC50 [1] read?
Answer: 13.3 nM

Question: For CC(=O)N1CCN(CCCCOc2cccc(NC(=O)NC34CC5CC(CC(C5)C3)C4)c2)CC1, which IC50 [1] is on record?
Answer: 2.7 nM

Question: And the solubility [2]?
Answer: 1820 µg/mL (≈ 3880 µM)

Question: Which IC50 [1] does the source give for O=C(Nc1ccc(OCCCCN2CCNCC2)cc1)NC12CC3CC(CC(C3)C1)C2 here?
Answer: 126 nM

Question: With CN1CCN(CCCCOc2ccc(NC(=O)NC34CC5CC(CC(C5)C3)C4)cc2)CC1 as the compound, how does the IC50 [1] read?
Answer: 44.8 nM

Question: For CC(=O)N1CCN(CCCCOc2ccc(NC(=O)NC34CC5CC(CC(C5)C3)C4)cc2)CC1, which IC50 [1] is on record?
Answer: 7 nM

Question: What about the solubility [2] of the same compound?
Answer: 700 µg/mL (≈ 1490 µM)

Question: And the Tmax [3]?
Answer: 0.5 h

Question: What about the half-life [4] of the same compound?
Answer: 14 h

Question: And the Cmax [5]?
Answer: 84 nM

Question: What about the AUC [6] of the same compound?
Answer: 0.67 µM·h

Question: With O=C(Nc1cccc(OCCCC(=O)N2CCNCC2)c1)NC12CC3CC(CC(C3)C1)C2 as the compound, how does the IC50 [1] read?
Answer: 91.4 nM

Question: For CC(C)(C)OC(=O)N1CCN(CCCCOc2cccc(NC(=O)NC34CC5CC(CC(C5)C3)C4)c2)CC1, which IC50 [1] is on record?
Answer: 7.1 nM

Question: What about the solubility [2] of the same compound?
Answer: 2780 µg/mL (≈ 5280 µM)

Question: And the Tmax [3]?
Answer: 9 h

Question: And the half-life [4]?
Answer: 59 h

Question: And the Cmax [5]?
Answer: 6 nM

Question: And the AUC [6]?
Answer: 0.085 µM·h

Question: Which IC50 [1] does the source give for CC(C)(C)OC(=O)N1CCN(C(=O)CCCOc2cccc(NC(=O)NC34CC5CC(CC(C5)C3)C4)c2)CC1 here?
Answer: 21.5 nM

Question: With CC(=O)N1CCN(C(=O)CCCOc2cccc(NC(=O)NC34CC5CC(CC(C5)C3)C4)c2)CC1 as the compound, how does the IC50 [1] read?
Answer: 5.4 nM

Question: For O=C(Nc1cccc(OCCN2CCNCC2)c1)NC12CC3CC(CC(C3)C1)C2, which IC50 [1] is on record?
Answer: 67.1 nM

Question: Which IC50 [1] does the source give for O=C(Nc1cccc(OCCCCCN2CCNCC2)c1)NC12CC3CC(CC(C3)C1)C2 here?
Answer: 13.8 nM

Question: Which IC50 [1] does the source give for CN1CCN(CCOc2cccc(NC(=O)NC34CC5CC(CC(C5)C3)C4)c2)CC1 here?
Answer: 7.8 nM

Question: With CN1CCN(CCCCCOc2cccc(NC(=O)NC34CC5CC(CC(C5)C3)C4)c2)CC1 as the compound, how does the IC50 [1] read?
Answer: 11.5 nM

Question: For CC(=O)N1CCN(CCCCCOc2cccc(NC(=O)NC34CC5CC(CC(C5)C3)C4)c2)CC1, which IC50 [1] is on record?
Answer: 2.8 nM

Question: Which IC50 [1] does the source give for CC(=O)N1CCN(CCOc2cccc(NC(=O)NC34CC5CC(CC(C5)C3)C4)c2)CC1 here?
Answer: 6 nM

Question: What about the solubility [2] of the same compound?
Answer: 520 µg/mL (≈ 1180 µM)

Question: For CC(C)(C)OC(=O)N1CCN(CCOc2cccc(NC(=O)NC34CC5CC(CC(C5)C3)C4)c2)CC1, which IC50 [1] is on record?
Answer: 2.8 nM

Question: For CC(C)(C)OC(=O)N1CCN(CCCCCOc2cccc(NC(=O)NC34CC5CC(CC(C5)C3)C4)c2)CC1, which IC50 [1] is on record?
Answer: 11.7 nM

Question: Which IC50 [1] does the source give for CC(C)(C)OC(=O)N1CCN(CCCOc2cccc(NC(=O)NC34CC5CC(CC(C5)C3)C4)c2)CC1 here?
Answer: 2.9 nM

Question: What about the solubility [2] of the same compound?
Answer: 540 µg/mL (≈ 1050 µM)

Question: And the Tmax [3]?
Answer: 0.5 h

Question: And the half-life [4]?
Answer: 23 h

Question: What about the Cmax [5] of the same compound?
Answer: 6 nM

Question: What about the AUC [6] of the same compound?
Answer: 0.1 µM·h

Question: Which IC50 [1] does the source give for O=C(Nc1cccc(OCCCCN2CCN(C(=O)C(F)(F)F)CC2)c1)NC12CC3CC(CC(C3)C1)C2 here?
Answer: 1.8 nM

Question: With O=C(Nc1cccc(OCCCCN2CCN(C(=O)CCl)CC2)c1)NC12CC3CC(CC(C3)C1)C2 as the compound, how does the IC50 [1] read?
Answer: 1.4 nM

Question: What does the source list for CS(=O)(=O)N1CCN(CCCCOc2cccc(NC(=O)NC34CC5CC(CC(C5)C3)C4)c2)CC1?
Answer: IC50 [1]: 1 nM; solubility [2]: 2970 µg/mL (≈ 5880 µM); Tmax [3]: 0.5 h; half-life [4]: 3.5 h; Cmax [5]: 160 nM; AUC [6]: 0.333 µM·h

Question: With COc1cc(C(=O)N2CCN(CCCCOc3cccc(NC(=O)NC45CC6CC(CC(C6)C4)C5)c3)CC2)cc(OC)c1OC as the compound, how does the IC50 [1] read?
Answer: 9.6 nM

Question: With O=C(Nc1cccc(OCCCCN2CCN(C(=O)c3ccc(C(F)(F)F)cc3)CC2)c1)NC12CC3CC(CC(C3)C1)C2 as the compound, how does the IC50 [1] read?
Answer: 13.6 nM

Question: For Cc1ccc(S(=O)(=O)N2CCN(CCCCOc3cccc(NC(=O)NC45CC6CC(CC(C6)C4)C5)c3)CC2)cc1, which IC50 [1] is on record?
Answer: 3.3 nM

Question: For CC(C)(C)OC(=O)N1CCN(CCCOc2ccccc2NC(=O)NC23CC4CC(CC(C4)C2)C3)CC1, which IC50 [1] is on record?
Answer: 39.4 nM

Question: With CC(C)(C)OC(=O)N1CCN(CCCCOc2ccccc2NC(=O)NC23CC4CC(CC(C4)C2)C3)CC1 as the compound, how does the IC50 [1] read?
Answer: 16.5 nM

Question: For CC(C)(C)OC(=O)N1CCN(CCCOc2ccc(NC(=O)NC34CC5CC(CC(C5)C3)C4)cc2)CC1, which IC50 [1] is on record?
Answer: 14.6 nM

Question: For CC(C)(C)OC(=O)N1CCN(CCCCOc2ccc(NC(=O)NC34CC5CC(CC(C5)C3)C4)cc2)CC1, which IC50 [1] is on record?
Answer: 20.1 nM

Question: For O=C(O)CCCCCCCCCCCNC(=O)NC12CC3CC(CC(C3)C1)C2, which solubility [2] is on record?
Answer: < 125 µg/mL

Question: What about the t1/2 (Mus musculus) of the same compound?
Answer: 2.1 h

Question: What about the AUC [6] of the same compound?
Answer: 0.05 µM·h
